Results pooled from the literature.
Compare with care: the assays were run in different laboratories.
Target: cAMP-dependent protein kinase catalytic subunit alpha (PRKACA, Homo sapiens, UniProt P17612)

For `C#Cc1cnc(Nc2ccnc(CO)c2)nc1Nc1ccccc1S(C)(=O)=NC#N` (centres unmarked), the remaining signal was 100% (cell-free assay; 1 µM).
The remaining signal of `CN1CCN(C(=O)c2ccc(NC(=O)Nc3ccc(N(C)c4ccnc(Nc5ccc(CS(C)(=O)=O)cc5)n4)cc3)cc2)CC1` is reported as 100% (cell-free assay; 1 µM).
`COc1ccc2oc(-c3ccc4nc(N)oc4c3)c/c(=N\c3ccccc3NC(=O)CCN)c2c1` has a remaining binding of 111% (binding; 1 µM).
`N#Cc1ccc(NC(=O)Nc2ccccc2)cc1` gave a remaining binding of 85% (cell-free assay; competition with immobilised ligand; 25 µM).
`C=CC(=O)N1CCC([C@@H]2CCNc3c(C(N)=O)c(-c4ccc(Oc5ccccc5)cc4)nn32)CC1` gave an inhibition of 9% (enzyme activity; inhibitor; 1 µM).
`CCCCC(=O)Nc1ccc(-c2ccc3ncn(CCC)c(=O)c3c2)cn1` has a remaining binding of 97% (binding; competition with immobilised ligand; 0.5 µM).
`COc1ccc2[nH]c3c4[nH]c5ccc(OC)cc5c4c4c(c3c2c1)C(=O)NC4=O` has a remaining signal of 87% (cell-free assay; 1 µM).
The inhibition of `CO[C@@H]1[C@H](N(C)C(=O)c2ccccc2)C[C@H]2O[C@]1(C)n1c3ccccc3c3c4c(c5c6ccccc6n2c5c31)C(=O)NC4` is reported as 59% (enzyme activity; inhibitor; 1 µM).
